Tests used:
HL-60 [1] = experiment: Cytotoxicity against human HL60 cells incubated for 48 hrs by MTT assay; type: functional, cell-based; settings: HL-60, 48 h
Method in brief: (§1)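 Human tumour lines (HL-60 leukemia, Hep3B liver, H460 lung, A498 renal, COLO205 colon, 2774 and SK-OV-3 ovarian) and normal Detroit 551 skin fibroblasts were exposed to a range of concentrations for 48 h. IC50 is the concentration giving 50% proliferation inhibition, as the mean of three independent determinations.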

[2] = Cytotoxicity against human Hep3B cells incubated for 48 hrs by MTT assay; type: functional, cell-based, Hep 3B2; method in brief: as §1
[3] = Cytotoxicity against human H460 cells incubated for 48 hrs by MTT assay; type: functional, cell-based; settings: NCI-H460, 48 h; method in brief: as §1
A498 = experiment: Cytotoxicity against human A498 cells incubated for 48 hrs by MTT assay; type: functional, cell-based; settings: A498, 48 h
COLO 205 [4] = experiment: Cytotoxicity against human COLO205 cells incubated for 48 hrs by MTT assay; type: functional, cell-based; settings: COLO 205, 48 h; method in brief: as §1
[5] = Cytotoxicity against human 2774 cells incubated for 48 hrs by MTT assay; type: functional, cell-based; method in brief: as §1
SK-OV-3 = experiment: Cytotoxicity against human SKOV3 cells incubated for 48 hrs by MTT assay; type: functional, cell-based; settings: SK-OV-3, 48 h; method in brief: as §1
Detroit 551 = experiment: Cytotoxicity against human Detroit 551 cells incubated for 48 hrs by MTT assay; type: cell-based; settings: Detroit 551, 48 h; method in brief: as §1
COLO 205 [6] = experiment: Cytotoxicity against human COLO205 cells; type: functional, cell-based
HL-60 [7] = experiment: Cytotoxicity against human HL60 cells; type: functional, cell-based

| Compound | IC50 (HL-60 [1]) [µM] | IC50 [2] [µM] | IC50 [3] [µM] | IC50 (A498) [µM] | IC50 (COLO 205 [4]) [µM] | IC50 [5] [µM] | IC50 (SK-OV-3) [µM] | IC50 (Detroit 551) [µM] | IC50 (COLO 205 [6]) [µM] | IC50 (HL-60 [7]) [µM] |
| --- | --- | --- | --- | --- | --- | --- | --- | --- | --- | --- |
| O=C(O)c1cc2c3ccccc3nc-2c[nH]1 | 75 | 75 | 70.5 | > 100 | 49.6 | > 100 | > 100 | > 100 |  |  |
| CCOC(=O)c1cc2c3ccccc3n(Cc3cccnc3)c2cn1 | > 100 | > 100 | > 100 | > 100 | > 100 | > 100 | > 100 | > 100 |  |  |
| CCOC(=O)c1cc2c3ccccc3n(Cc3ccccc3OC)c2cn1 | 3.9 | 8.9 | > 100 | 41.3 | > 100 | > 100 | > 100 | > 100 |  |  |
| CCOC(=O)c1cc2c3ccccc3n(Cc3cccc(OC)c3)c2cn1 |  |  |  | 21.6 | 26.7 | > 100 | > 100 |  |  |  |
| OCc1cc2c3ccccc3nc-2c[nH]1 | > 100 | > 100 | > 100 | > 100 | > 100 | > 100 | > 100 | > 100 |  |  |
| CCOC(=O)c1cc2c3ccccc3n(Cc3cc(OC)cc(OC)c3)c2cn1 | > 100 | > 100 | > 100 | > 100 | > 100 | > 100 | 24.4 | > 100 |  |  |
| CCOC(=O)c1cc2c3ccccc3n(Cc3ccccc3)c2cn1 | > 100 | > 100 | > 100 | 48.2 | > 100 | 26.8 | 3 | 50 |  |  |
| O=C(O)c1cc2c3ccccc3n(Cc3ccc(Cl)cc3)c2cn1 | 3.9 | 1.2 | 15.1 | 9.9 | 26.5 |  |  |  |  |  |
| O=C(O)c1cc2c3ccccc3n(Cc3ccccc3)c2cn1 | 5 | 4.4 | 18.5 | 9.2 | 31 |  |  |  |  |  |
| COc1cc(Cn2c3ccc(C(C)=O)cc3c3cccnc32)cc(OC)c1OC |  |  |  |  |  |  |  |  | 0.52 | 0.03 |
| O=C(O)c1cc2c3ccccc3n(Cc3ccc(F)cc3)c2cn1 |  |  |  | 7.6 | 33.5 | 23.5 | 27.7 |  |  |  |

Source: ChEMBL document CHEMBL3608281, “Synthesis and biological evaluation of novel 3,9-substituted β-carboline derivatives as anticancer agents” (Bioorg Med Chem Lett, 2015)
